Results: ChEMBL document CHEMBL1221214, “Cytosporone B is an agonist for nuclear orphan receptor Nur77” (Nat Chem Biol, 2008)
Values after ≈ are worked out from the molar mass of the structure shown. Active and inactive are the calls of the source. No cut-off for these calls is given here.

Columns and labels:
[1] = molecular target: T1, Nuclear receptor subfamily 4immunitygroup A member 1 (Homo sapiens, UniProt P22736); assay: Agonist activity at nuclear orphan receptor Nur77 in human BGC823 cells bearing beta-galactosidase expression vector assessed as transcriptional activation of NurRE reporter gene after 12 hrs by luciferase assay; assay type: functional, cell-based; settings: BGC-823
T1 sequence (P22736 whole entry): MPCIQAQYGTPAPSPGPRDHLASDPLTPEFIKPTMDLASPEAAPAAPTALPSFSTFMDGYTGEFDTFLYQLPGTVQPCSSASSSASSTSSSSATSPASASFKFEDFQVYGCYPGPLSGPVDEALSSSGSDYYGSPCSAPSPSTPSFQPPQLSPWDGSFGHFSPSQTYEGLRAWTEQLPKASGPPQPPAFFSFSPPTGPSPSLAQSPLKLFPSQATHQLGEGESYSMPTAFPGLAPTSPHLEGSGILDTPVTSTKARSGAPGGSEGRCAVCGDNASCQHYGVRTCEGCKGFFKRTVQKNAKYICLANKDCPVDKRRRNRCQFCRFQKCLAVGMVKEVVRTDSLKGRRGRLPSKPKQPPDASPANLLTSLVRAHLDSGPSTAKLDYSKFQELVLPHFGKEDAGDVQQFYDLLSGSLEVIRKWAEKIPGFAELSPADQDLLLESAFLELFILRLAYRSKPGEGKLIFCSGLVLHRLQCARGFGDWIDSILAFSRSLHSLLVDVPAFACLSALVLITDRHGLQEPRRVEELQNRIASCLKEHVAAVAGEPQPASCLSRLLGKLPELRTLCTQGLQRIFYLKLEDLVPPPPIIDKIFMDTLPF

[2] = molecular target: T1, Nuclear receptor subfamily 4immunitygroup A member 1; assay: Binding affinity to GST-tagged nuclear orphan receptor Nur77 at 25 degC by fluorescence quenching analysis
Method in brief: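 GST-Nur77 intrinsic fluorescence (emission maximum 336 nm) monitored while increasing Csn-B amounts were added; inner-filter contribution estimated with GST alone and subtracted to give corrected quenching curves.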

[3] = molecular target: Nuclear receptor subfamily 4 group A member 1 (Mus musculus) (UniProt P12813); assay: Agonist activity at Nur77 in wild-type mouse C57BL/6 assessed as hexokinase mRNA at 50 mg/kg, ip after 300 mins by real-time PCR analysis; assay type: functional, organism-based; set-up: dose 50 mg/kg
Sequence of Nuclear receptor subfamily 4 group A member 1 (Mus musculus) (P12813 whole entry, the tested form may be a part): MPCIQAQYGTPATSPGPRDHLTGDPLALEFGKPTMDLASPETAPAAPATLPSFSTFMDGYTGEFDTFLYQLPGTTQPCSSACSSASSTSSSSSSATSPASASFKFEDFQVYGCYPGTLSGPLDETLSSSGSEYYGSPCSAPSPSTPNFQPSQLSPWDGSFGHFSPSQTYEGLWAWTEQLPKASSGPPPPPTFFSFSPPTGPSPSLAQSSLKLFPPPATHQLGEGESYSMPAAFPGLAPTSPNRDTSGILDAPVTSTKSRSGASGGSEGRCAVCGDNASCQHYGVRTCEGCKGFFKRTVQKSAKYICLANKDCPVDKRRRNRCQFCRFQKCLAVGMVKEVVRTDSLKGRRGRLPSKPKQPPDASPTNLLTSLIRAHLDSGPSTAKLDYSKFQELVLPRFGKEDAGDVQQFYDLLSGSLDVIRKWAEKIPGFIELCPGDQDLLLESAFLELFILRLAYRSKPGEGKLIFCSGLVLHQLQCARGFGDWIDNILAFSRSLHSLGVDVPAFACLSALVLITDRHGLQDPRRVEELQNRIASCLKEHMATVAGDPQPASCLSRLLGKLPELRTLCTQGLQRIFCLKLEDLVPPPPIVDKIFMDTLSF

[4] = molecular target: T1, Nuclear receptor subfamily 4immunitygroup A member 1; assay: Binding affinity to nuclear orphan receptor Nur77-DNA binding domain at 5 uM by fluorescence quenching analysis
[5] = test system: Mycobacterium tuberculosis; assay: Antimicrobial activity against Mycobacterium tuberculosis; assay type: functional, organism-based
[6] = test system: SW-620; assay: Antiproliferative activity against human SW620 cells assessed as number of viable cells after 72 hrs by MTT assay; assay type: functional
Method in brief: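 BGC-823 gastric and SW620 colon cancer cells incubated 72 h with various Csn-B concentrations; viable cells counted by MTT assay.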

[7] = test system: BGC-823; assay: Induction of Nur77 mediated apoptosis in human BGC823 cells at 5 ug/ml after 48 hrs by flow cytometry assay
[8] = molecular target: T1, Nuclear receptor subfamily 4immunitygroup A member 1; assay: Agonist activity at nuclear orphan receptor Nur77 in human BGC823 cells bearing beta-galactosidase expression vector assessed as transcriptional activation of estrogen receptor reporter gene after 12 hrs by luciferase assay; assay type: functional, cell-based; settings: BGC-823
[9] = molecular target: T1, Nuclear receptor subfamily 4immunitygroup A member 1; assay: Agonist activity at nuclear orphan receptor Nur77 expressed in human BGC823 cells co-transfected with fused GAL4-Nur77 assessed as transactivation after 12 hrs by luciferase reporter gene assay; assay type: functional, cell-based, BGC-823
[10] = molecular target: Nuclear receptor subfamily 4 group A member 1 (Mus musculus) (UniProt P12813); assay: Agonist activity at Nur77 in wild-type mouse C57BL/6 assessed as glucose-6-phosphatase mRNA at 50 mg/kg, ip within 30 mins by real-time PCR analysis relative to control; assay type: functional, organism-based; set-up: dose 50 mg/kg
[11] = test system: Mus musculus; assay: Increase in blood glucose level in wild-type mouse C57BL/6 at 50 mg/kg, ip within 30 mins; assay type: functional; settings: route intraperitoneal
Method in brief: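 C57BL/6 mice (wild-type or Nr4a1-/-, six weeks old) fasted 16 h with water, then given 50 mg kg-1 intraperitoneally. DMSO (50 μl) or injection without vehicle served as controls. Tail-vein blood glucose was read by glucometer at 15, 30, 60, 90, 120, 180 and 300 min. Means ± s.e.m.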

[12] = molecular target: Nuclear receptor subfamily 4 group A member 1 (Mus musculus) (UniProt P12813); assay: Agonist activity at Nur77 in Nr4a1 deficient mouse transfected withGAL4-Y453A assessed as transcriptional activation of luciferase reporter gene; assay type: functional
Method in brief: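 Nr4a1-/- mice (n = 5/group) given tail-vein GAL4-Nur77 or GAL4-Y453A with GAL4-luciferase reporter and β-galactosidase in in vivo transfection reagent; 5 h later DMSO or Csn-B 50 mg kg-1 ip; liver luciferase measured at 24 h.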

[13] = molecular target: T1, Nuclear receptor subfamily 4immunitygroup A member 1; assay: Agonist activity at nuclear orphan receptor Nur77 expressed in human BGC823 cells co-transfected with pLuc-500 containing Nr4a1 promoter assessed as transcriptional activity; assay type: functional, cell-based; settings: BGC-823
[14] = molecular target: Nuclear receptor subfamily 4 group A member 1 (Mus musculus) (UniProt P12813); assay: Agonist activity at Nur77 in wild-type mouse C57BL/6 assessed as fructose-1,6-bisphosphatase mRNA at 50 mg/kg, ip within 30 mins by real-time PCR analysis relative to control; assay type: functional, organism-based; set-up: dose 50 mg/kg
[15] = molecular target: Nuclear receptor subfamily 4 group A member 1 (Mus musculus) (UniProt P12813); assay: Agonist activity at Nur77 in wild-type mouse C57BL/6 assessed as pyruvate kinase mRNA at 50 mg/kg, ip after 300 mins by real-time PCR analysis; assay type: functional, organism-based; set-up: dose 50 mg/kg
[16] = test system: BGC-823; assay: Induction of Nur77 mediated apoptosis in human BGC823 cells assessed as cytochrome C release […] at 5 uM after 24 hrs by Western blotting analysis; assay type: functional, cell-based
[17] = molecular target: Nuclear receptor subfamily 4 group A member 1 (Mus musculus) (UniProt P12813); assay: Agonist activity at Nur77 in wild-type mouse assessed as transcriptional activation of luciferase reporter gene relative to control; assay type: functional
Method in brief: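 Nur77, NurRE-luciferase reporter and β-galactosidase combined with in vivo transfection reagent and injected into tail vein of wild-type or Nr4a1-/- C57BL/6 mice (n = 5/group); 5 h later DMSO (50 μl) or Csn-B 50 mg kg-1 ip; liver lysate luciferase read 24 h post-injection; means ± s.e.m.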

[18] = molecular target: T1, Nuclear receptor subfamily 4immunitygroup A member 1; assay: Binding affinity to nuclear orphan receptor Nur77 by sedimentation equilibrium assay
[19] = species on record: Mus musculus; assay: Antiproliferative activity against mouse ME-Hep4 cells assessed as number of viable cells after 72 hrs by MTT assay; assay type: functional, cell-based
[20] = molecular target: T1, Nuclear receptor subfamily 4immunitygroup A member 1; assay: Agonist activity at nuclear orphan receptor Nur77 expressed in human BGC823 cells co-transfected with pLuc-2900 containing Nr4a1 promoter assessed as transcriptional activity; assay type: functional, cell-based; settings: BGC-823
[21] = molecular target: T1, Nuclear receptor subfamily 4immunitygroup A member 1; assay: Agonist activity at nuclear orphan receptor Nur77 in human BGC823 cells bearing beta-galactosidase expression vector assessed as transcriptional activation of retinoic acid receptor response element after 12 hrs by luciferase assay; assay type: functional, cell-based; settings: BGC-823
[22] = test system: Staphylococcus aureus; assay: Antimicrobial activity against Staphylococcus aureus; assay type: functional, organism-based
[23] = molecular target: T1, Nuclear receptor subfamily 4immunitygroup A member 1; assay: Induction of Nur77-SRC2 interaction in HEK293T cells by GST-pull-down assay; assay type: cell-based; settings: HEK-293T
Method in brief: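 293T cells transfected with Flag-SRC-1, -2 or -3 and treated at 10⁻⁶ M for 3 h. Lysates were incubated with GST-Nur77 or GST alone, and bound SRC was detected by pull-down against input levels.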

[24] = test system: BGC-823; assay: Induction of Nur77 mediated apoptosis in human BGC823 cells assessed as nuclear DNA condensation by flow cytometry assay; assay type: functional, cell-based
[25] = molecular target: T1, Nuclear receptor subfamily 4immunitygroup A member 1; assay: Binding affinity to NuR77-LBD receptor expressed in human BGC823 cells; assay type: cell-based, BGC-823
[26] = molecular target: Nuclear receptor subfamily 4 group A member 1 (Mus musculus) (UniProt P12813); assay: Agonist activity at Nur77 in Nr4a1-/- mouse transfected withGAL4-Y453A assessed as transcriptional activation of luciferase reporter gene
[27] = test system: BGC-823; assay: Induction of Nur77 mediated apoptosis in human BGC823 cells transfected with si-Nur77 at 5 uM after 48 hrs by flow cytometry assay; assay type: functional; settings: in the assay text read “5 ug/ml” for “5 uM”
Method in brief: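 BGC-823 gastric cancer cells, transfected or not with Nur77 siRNA or scrambled control siRNA, then exposed to 5 μg ml-1 for 48 h. Apoptotic cells were counted by flow cytometry.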

[28] = molecular target: T1, Nuclear receptor subfamily 4immunitygroup A member 1; assay: Agonist activity at Nur77 expressed in human gastric cancer BGC823 assessed as transactivation in presence of siRNA against Nur77; assay type: functional; settings: Stomach
[29] = test system: NIH3T3; assay: Antiproliferative activity against mouse NIH/3T3 cells assessed as number of viable cells after 72 hrs by MTT assay; assay type: functional, cell-based
[30] = test system: L02; assay: Antiproliferative activity against human HL7702 cells assessed as number of viable cells after 72 hrs by MTT assay; assay type: functional, cell-based
[31] = molecular target: Nuclear receptor subfamily 4 group A member 2 (Homo sapiens) (UniProt P43354); assay: Agonist activity at nuclear orphan receptor Nurr1 expressed in human BGC823 cells co-transfected with fused GAL4-Nurr1(LBD) assessed as transactivation after 12 hrs by transactivation assay; assay type: functional, cell-based; settings: BGC-823
Sequence of Nuclear receptor subfamily 4 group A member 2 (Homo sapiens) (P43354 whole entry, the tested form may be a part): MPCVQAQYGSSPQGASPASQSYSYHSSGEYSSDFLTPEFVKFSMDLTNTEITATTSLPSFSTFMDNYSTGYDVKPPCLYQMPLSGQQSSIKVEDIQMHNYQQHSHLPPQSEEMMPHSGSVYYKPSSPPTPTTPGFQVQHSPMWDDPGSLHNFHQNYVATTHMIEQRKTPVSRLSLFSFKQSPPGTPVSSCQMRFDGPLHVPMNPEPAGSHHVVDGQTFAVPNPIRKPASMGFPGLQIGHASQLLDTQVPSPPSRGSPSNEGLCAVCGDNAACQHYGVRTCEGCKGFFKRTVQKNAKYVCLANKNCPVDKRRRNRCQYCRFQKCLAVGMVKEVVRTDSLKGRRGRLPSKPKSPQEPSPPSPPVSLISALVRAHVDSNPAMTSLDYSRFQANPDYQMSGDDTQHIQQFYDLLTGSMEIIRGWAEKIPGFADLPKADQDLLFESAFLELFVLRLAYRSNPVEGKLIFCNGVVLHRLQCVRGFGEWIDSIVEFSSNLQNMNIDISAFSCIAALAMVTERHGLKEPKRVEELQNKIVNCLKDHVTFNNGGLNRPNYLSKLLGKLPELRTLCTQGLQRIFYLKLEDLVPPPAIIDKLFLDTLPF

CCCCCCCC(=O)c1c(O)cc(O)cc1CC(=O)OCC [CYTOSPORONE B]
Activity [1]: Active
Activity [2]: Active
Activity [3]: inactive
Activity [4]: inactive
IC50 [5]: 250 µg/mL (≈ 775 µM)
inhibition (INH) [6]: >70%
Activity [7]: 63.5%
Activity [8]: inactive
EC50 [9]: 0.278 nM
Activity [10]: Active
Activity [11]: 11.4 mM
Activity [12]: inactive
Activity [13]: inactive
fold change (FC) [14]: 3
Activity [15]: inactive
Activity [16]: Active
fold change (FC) [17]: 5
Activity [18]: Active
inhibition [19]: Active
Activity [20]: Active
Activity [21]: inactive
IC50 [22]: 12.5 µg/mL (≈ 38.8 µM)
Activity [23]: Active
Activity [24]: Active
Kd [25]: 1510 nM
Activity [26]: Active
Activity [27]: 20.1%
Activity [28]: inactive
inhibition [29]: Active
inhibition [30]: Active
Activity [31]: inactive
